Reference: ChEMBL document CHEMBL1800030, “Synthesis and biological evaluation of anilino substituted pyrimidine linked pyrrolobenzodiazepines as potential anticancer agents” (Bioorg Med Chem Lett, 2010)
pIC50: −log10 of the molar value. Active and inactive are the calls of the source.

Key:
A-375 [1] = assay: Cell cycle arrest in human A375 cells assessed as accumulation at G2/M phase at 4 uM after 24 hrs by propidium iodide staining based FACS analysis (reference value: 17.65 to 23.26%); format: functional
MCF7 = assay: Cytotoxicity against human MCF7 cells after 48 hrs by SRB assay; format: functional; settings: MCF7, 48 h
In short: (§1)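 Cells from human breast, oral, ovary, colon, lung, prostate and cervix cancer lines were tested by sulforhodamine B assay. GI50 is 50% growth inhibition, given as mean ± SEM of three determinations. Activity cutoff was GI50 ≤10^-5 M. Adriamycin served as positive control.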

A549 = assay: Cytotoxicity against human A549 cells after 48 hrs by SRB assay; format: functional; settings: A549, 48 h; in short: as §1
COLO 205 = assay: Cytotoxicity against human COLO205 cells after 48 hrs by SRB assay; format: functional; settings: COLO 205, 48 h; in short: as §1
KB = assay: Cytotoxicity against human KB cells after 48 hrs by SRB assay; format: functional; in short: as §1
PC-3 = assay: Cytotoxicity against human PC3 cells after 48 hrs by SRB assay; format: functional; settings: PC-3, 48 h; in short: as §1
SiHa = assay: Cytotoxicity against human SiHa cells after 48 hrs by SRB assay; format: functional; in short: as §1
A-375 [2] = assay: Induction of apoptosis in human A375 cells at 4 uM after 24 hrs by FACS analysis (reference value: 5.61%); format: functional
A2780 = assay: Cytotoxicity against human A2780 cells after 48 hrs by SRB assay; format: functional; settings: A2780, 48 h; in short: as §1
A-375 [3] = assay: Cytotoxicity against human A375 cells assessed as cell viability at 4 uM after 24 hrs by real time cell analyzer; format: functional; settings: A-375, 24 h, read-out: Activity
In short: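 A375 cell viability was measured after exposure to compound at 4 µM, with percent viability reported.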

[4] = Cytotoxicity against human DWD cells after 48 hrs by SRB assay; format: functional; in short: as §1
ZR-75-1 = assay: Cytotoxicity against human ZR-75-1 cells after 48 hrs by SRB assay; format: functional; settings: ZR-75-1, 48 h; in short: as §1
A-375 [5] = assay: Cytotoxicity against human A375 cells after 24 hrs by MTT assay; format: functional, cell-based; settings: A-375, 24 h
In short: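 MTT proliferation assay on A375 cells, with the IC50 derived from it.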

A-375 [6] = assay: Induction of apoptosis in human A375 cells assessed as PARP cleavage at 4 uM after 24 hrs by Western blot analysis
A-375 [7] = assay: Upregulation of p53 gene expression in human A375 cells at 4 uM after 24 hrs by Western blot analysis; format: functional, cell-based
In short: (§2)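 A375 cells were treated at 4 µM for 24 h, then p53 or cytosolic cytochrome c levels were measured by Western blot. β-Actin served as loading control. Controls were untreated cells and untreated cells plus DMSO.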

A-375 [8] = assay: Cell cycle arrest in human A375 cells assessed as accumulation at G0/G1 phase at 4 uM after 24 hrs by propidium iodide staining based FACS analysis (reference value: 64.7 to 66.26%); format: functional
A-375 [9] = assay: Cell cycle arrest in human A375 cells assessed as accumulation at S phase at 4 uM after 24 hrs by propidium iodide staining based FACS analysis (reference value: 12.04 to 15.67%); format: functional
Nucleic Acid [10] = assay: Binding affinity to calf thymus DNA assessed as change in melting temperature at compound to DNA molar ratio of 1:5 at pH 7 after 18 hrs at 37 degC by thermal denaturation assay; format: nucleic-acid assay; settings: Bos taurus
[11] = Cytotoxicity against human Gurav cells after 48 hrs by SRB assay; format: functional; in short: as §1
HOP-62 = assay: Cytotoxicity against human HOP62 cells after 48 hrs by SRB assay; format: functional; settings: HOP-62, 48 h; in short: as §1
A-375 [12] = assay: Induction of mitochondrial dysfunction in human A375 cells assessed as increase in cytosolic cytochrome c level at 4 uM after 24 hrs by Western blot analysis; format: functional, cell-based; in short: as §2
Nucleic Acid [13] = assay: Inhibition of BamH1-induced DNA cleavage activity in Escherichia coli pBR322 at 4 uM after 24 hrs by agarose gel electrophoresis; format: nucleic-acid assay
In short: (§3)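 pBR322 plasmid DNA was incubated with compound at 2–32 µM and then digested with BamHI. Restriction-digestion inhibition was judged against cut (BamHI, no compound) and uncut vector lanes.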

Nucleic Acid [14] = assay: Inhibition of BamH1-induced DNA cleavage activity in Escherichia coli pBR322 at 16 uM after 24 hrs by agarose gel electrophoresis; format: nucleic-acid assay
In short: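 RED100 restriction-digestion assay: pBR322 vector DNA incubated with compound at 2, 4, 8, 16 and 32 µM, then digested with BamHI. Lanes are compared with uncut vector and with vector cut by BamHI without compound. DNA binding is read as inhibition of BamHI cleavage.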

Nucleic Acid [15] = assay: Inhibition of BamH1-induced DNA cleavage activity in Escherichia coli pBR322 at 8 uM after 24 hrs by agarose gel electrophoresis; format: nucleic-acid assay; in short: as §3

ΔTm (Nucleic Acid [10]) [°C]	SMILES	Activity (A-375 [1]) [%]	GI50 (MCF7) [nM]	GI50 (A549) [nM]	GI50 (COLO 205) [nM]	GI50 (KB) [nM]	GI50 (PC-3) [nM]	GI50 (SiHa) [nM]	Activity (A-375 [2]) [%]	GI50 (A2780) [nM]	viability at 4 µM (A-375 [3]) [%]	GI50 [4] [nM]	GI50 (ZR-75-1) [nM]	pIC50 (A-375 [5])	Activity (A-375 [6])	Activity (A-375 [7])	Activity (A-375 [8]) [%]	Activity (A-375 [9]) [%]	GI50 [11] [nM]	GI50 (HOP-62) [nM]	further results
2.5	COc1cc2c(cc1OCCCCC(=O)Nc1ccc(C)c(Nc3nccc(-c4cc(OC)c(OC)c(OC)c4)n3)c1)N=C[C@@H]1C[C@H](F)CN1C2=O	6.04	160	2500	2100	170	170	1800	36.15	180	64.9	180	2700	5.25	Active	Active	76.76	17.19	150	120	Activity (A-375 [12]): Active; inhibition (Nucleic Acid [13]): inactive
1.4	COc1cc2c(cc1OCCCCC(=O)Nc1ccc(C)c(Nc3nccc(-c4cc(OC)c(OC)c(OC)c4)n3)c1)N=C[C@@H]1CCCN1C2=O	–	2000	2300	2300	170	1800	1800	–	180	–	1800	2600	–	–	–	–	–	2000	2400	–
6.8	COc1cc2c(cc1OCc1ccc(C(=O)Nc3ccc(C)c(Nc4nccc(-c5cccnc5)n4)c3)cc1)N=C[C@@H]1CCCN1C2=O	5.67	140	140	120	140	150	170	49.7	130	48	130	160	5.96	Active	Active	80.98	13.55	< 100	170	inhibition (Nucleic Acid [15]): Active; Activity (A-375 [12]): Active; inhibition (Nucleic Acid [13]): inactive
2.1	COc1cc2c(cc1OCCCCC(=O)Nc1ccc(C)c(Nc3nccc(-c4cccnc4)n3)c1)N=C[C@@H]1CCCN1C2=O	6.47	170	2300	2300	180	2030	2200	41.59	2400	72	2500	170	5.26	Active	Active	80.98	13.98	< 100	160	Activity (A-375 [12]): Active; inhibition (Nucleic Acid [13]): inactive
–	COc1cccc2c1C(=O)c1c(O)c3c(c(O)c1C2=O)C[C@@](O)(C(=O)CO)C[C@@H]3O[C@H]1C[C@H](N)[C@H](O)[C@H](C)O1 [DOXORUBICIN]	–	< 100	150	< 100	110	170	2100	–	< 100	–	< 100	130	–	–	–	–	–	120	140	–
7.1	COc1cc2c(cc1OCc1ccc(C(=O)Nc3ccc(C)c(Nc4nccc(-c5cccnc5)n4)c3)cc1)N=C[C@@H]1C[C@H](F)CN1C2=O	0.16	< 100	160	< 100	120	140	120	83.86	130	33.7	140	150	6.80	Active	Active	98.44	0.2	130	150	inhibition (Nucleic Acid [15]): Active; Activity (A-375 [12]): Active; inhibition (Nucleic Acid [13]): inactive
–	Cc1ccc(NC(=O)c2ccc(CBr)cc2)cc1Nc1nccc(-c2cccnc2)n1	21	–	–	–	–	–	–	–	–	–	–	–	–	–	–	68	11	–	–	–

SMILES	ΔTm (Nucleic Acid [10]) [°C]	Activity (A-375 [1]) [%]	GI50 (MCF7) [nM]	GI50 (A549) [nM]	GI50 (COLO 205) [nM]	GI50 (KB) [nM]	GI50 (PC-3) [nM]	GI50 (SiHa) [nM]	Activity (A-375 [2]) [%]	GI50 (A2780) [nM]	viability at 4 µM (A-375 [3]) [%]	GI50 [4] [nM]	GI50 (ZR-75-1) [nM]	pIC50 (A-375 [5])	Activity (A-375 [6])	Activity (A-375 [7])	Activity (A-375 [8]) [%]	Activity (A-375 [9]) [%]	GI50 [11] [nM]	GI50 (HOP-62) [nM]	further results
COc1cc2c(cc1O)N=C[C@@H]1CCCN1C2=O	0.7	–	170	160	110	170	200	170	–	140	–	–	–	–	–	–	–	–	160	150	inhibition (Nucleic Acid [14]): Active
